The source made the active and inactive calls.
Tests used:
Mus musculus [1] = test: Neurotoxicity in mouse assessed as mortality at 300 mg/kg, ip after 4 hrs by rotarod test; assay type: toxicity, organism-based; parameters: dose 300 mg/kg, route intraperitoneal; conditions: in vivo
Mus musculus [2] = test: Anticonvulsant activity in mouse assessed as protection against subcutaneous pentylenetetrazole-induced seizures at 100 mg/kg, ip after 4 hrs; assay type: functional, organism-based; parameters: dose 100 mg/kg
Outline: (§1)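 Swiss albino mice (20-24 g) were dosed ip with a suspension in 30% aqueous PEG 400 and challenged 0.5 h or 4 h later. Protection meant no threshold seizure (clonic spasms lasting at least 5 s). Scored as number protected/number tested, one mouse per dose and time.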

Mus musculus [3] = test: Anticonvulsant activity in mouse assessed as protection against subcutaneous pentylenetetrazole-induced seizures at 100 mg/kg, ip after 0.5 hrs; assay type: functional, organism-based; parameters: dose 100 mg/kg; outline: as §1
Mus musculus [4] = test: Anticonvulsant activity in mouse assessed as protection against subcutaneous pentylenetetrazole-induced seizures at 30 mg/kg, ip after 0.5 hrs; assay type: functional, organism-based; parameters: dose 30 mg/kg; outline: as §1
Mus musculus [5] = test: Neurotoxicity in mouse assessed as motor impairment at 100 mg/kg, ip after 0.5 hrs by rotarod test; assay type: toxicity, organism-based; parameters: dose 100 mg/kg, route intraperitoneal; conditions: in vivo
Outline: (§2)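 Swiss albino mice (20-24 g) were dosed ip with a suspension in 30% aqueous PEG 400 and tested 0.5 h or 4 h later. They were placed on a knurled wooden rod 1 inch in diameter, rotating at 6 rpm. Toxicity meant failure to stay on the rod for at least 1 min in each of three trials. Scored as number toxic/number tested (4 mice at 0.5 h, 2 at 4 h).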

Mus musculus [6] = test: Anticonvulsant activity in mouse assessed as protection against maximal electroshock-induced seizures at 300 mg/kg, ip after 4 hrs; assay type: functional, organism-based; parameters: dose 300 mg/kg
Outline: (§3)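 Swiss albino mice (20-24 g) received an ip suspension in 30% aqueous PEG 400 and were tested 0.5 h and 4 h after dosing. Shock was delivered through corneal electrodes from a constant current unit, with 0.9% saline dropped into the eyes first. Protection meant abolition of the hind limb tonic extension. Scored as number protected/number tested, one mouse per dose and time.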

Mus musculus [7] = test: Neurotoxicity in mouse assessed as motor impairment at 30 mg/kg, ip after 4 hrs by rotarod test; assay type: toxicity, organism-based; parameters: dose 30 mg/kg, route intraperitoneal; conditions: in vivo; outline: as §2
Mus musculus [8] = test: Anticonvulsant activity in mouse assessed as protection against maximal electroshock-induced seizures at 100 mg/kg, ip after 4 hrs; assay type: functional, organism-based; parameters: dose 100 mg/kg; outline: as §3
Mus musculus [9] = test: Anticonvulsant activity in mouse assessed as protection against maximal electroshock-induced seizures at 30 mg/kg, ip after 0.5 hrs; assay type: functional, organism-based; parameters: dose 30 mg/kg; outline: as §3
Mus musculus [10] = test: Anticonvulsant activity in mouse assessed as protection against maximal electroshock-induced seizures at 300 mg/kg, ip after 0.5 hrs; assay type: functional, organism-based; parameters: dose 300 mg/kg; outline: as §3
Mus musculus [11] = test: Anticonvulsant activity in mouse assessed as protection against subcutaneous pentylenetetrazole-induced seizures at 30 mg/kg, ip after 4 hrs; assay type: functional, organism-based; parameters: dose 30 mg/kg; outline: as §1
Mus musculus [12] = test: Neurotoxicity in mouse assessed as motor impairment at 100 mg/kg, ip after 4 hrs by rotarod test; assay type: toxicity, organism-based; parameters: dose 100 mg/kg, route intraperitoneal; conditions: in vivo; outline: as §2
Mus musculus [13] = test: Anticonvulsant activity in mouse assessed as protection against maximal electroshock-induced seizures at 30 mg/kg, ip after 4 hrs; assay type: functional, organism-based; parameters: dose 30 mg/kg; outline: as §3
Mus musculus [14] = test: Anticonvulsant activity in mouse assessed as protection against maximal electroshock-induced seizures at 100 mg/kg, ip after 0.5 hrs; assay type: functional, organism-based; parameters: dose 100 mg/kg; outline: as §3
Mus musculus [15] = test: Neurotoxicity in mouse assessed as mortality at 300 mg/kg, ip after 0.5 hrs by rotarod test; assay type: toxicity, organism-based; parameters: dose 300 mg/kg, route intraperitoneal; conditions: in vivo
Mus musculus [16] = test: Neurotoxicity in mouse assessed as motor impairment at 30 mg/kg, ip after 0.5 hrs by rotarod test; assay type: toxicity, organism-based; parameters: dose 30 mg/kg, route intraperitoneal; conditions: in vivo; outline: as §2
Mus musculus [17] = test: Anticonvulsant activity in mouse assessed as protection against subcutaneous pentylenetetrazole-induced seizures at 300 mg/kg, ip after 0.5 hrs; assay type: functional, organism-based; parameters: dose 300 mg/kg; outline: as §1
Mus musculus [18] = test: Neurotoxicity in mouse assessed as motor impairment at 300 mg/kg, ip after 0.5 hrs by rotarod test; assay type: toxicity, organism-based; parameters: dose 300 mg/kg, route intraperitoneal; conditions: in vivo; outline: as §2
Mus musculus [19] = test: Neurotoxicity in mouse assessed as motor impairment at 300 mg/kg, ip after 4 hrs by rotarod test; assay type: toxicity, organism-based; parameters: dose 300 mg/kg, route intraperitoneal; conditions: in vivo; outline: as §2
Mus musculus [20] = test: Anticonvulsant activity in mouse assessed as protection against subcutaneous pentylenetetrazole-induced seizures at 300 mg/kg, ip after 4 hrs; assay type: functional, organism-based; parameters: dose 300 mg/kg; outline: as §1

Row | SMILES | Activity (Mus musculus [1]) | Activity (Mus musculus [2]) | Activity (Mus musculus [3]) | Activity (Mus musculus [4]) | Activity (Mus musculus [5]) | Activity (Mus musculus [6]) | Activity (Mus musculus [7]) | Activity (Mus musculus [8]) | Activity (Mus musculus [9]) | Activity (Mus musculus [10]) | Activity (Mus musculus [11]) | Activity (Mus musculus [12]) | Activity (Mus musculus [13]) | Activity (Mus musculus [14]) | Activity (Mus musculus [15]) | Activity (Mus musculus [16]) | Activity (Mus musculus [17]) | Activity (Mus musculus [18]) | Activity (Mus musculus [19]) | Activity (Mus musculus [20])
1 | O=C(CCC(=O)c1ccccc1)O/N=C(\Cn1ccnc1)c1ccc2ccccc2c1 | Toxic | inactive | inactive | inactive | Non-toxic | inactive | Non-toxic | Active | Active | inactive | inactive | Non-toxic | Active | Active | Toxic | Non-toxic | inactive |  |  | 
2 | O=C(O/N=C(\Cn1ccnc1)c1ccc2ccccc2c1)c1ccccc1Cl |  | inactive | inactive | inactive | Non-toxic | inactive | Non-toxic | inactive | inactive | Active | inactive | Non-toxic | inactive | Active |  | Non-toxic | inactive | Non-toxic | Non-toxic | inactive

Source: ChEMBL document CHEMBL2086248, “Synthesis of some novel 1-(2-naphthyl)-2-(imidazol-1-yl)ethanone oxime ester derivatives and evaluation of their anticonvulsant activity” (Eur J Med Chem, 2012)
